Measured values as given in ChEMBL document CHEMBL4184148 (Bioorg Med Chem Lett, 2017).

Key:
[1] = target: Tyrosine-protein kinase ABL2 (Homo sapiens) (UniProt P42684); test: Binding affinity to wild-type human ABL2 (A248 to G542 residues) expressed in Escherichia coli BL21 at 1 uM by Kinomescan method relative to control
[2] = target: Aurora kinase A (Homo sapiens) (UniProt O14965); test: Binding affinity to wild-type human partial length AURKA (E122 to K401 residues) expressed in HEK293 cells at 1 uM by Kinomescan method relative to control; type: cell-based
In short: (§1)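 Kinome-wide competition binding panel run by an outside provider, with each compound tested at a single concentration. Activity is read against the kinase panel.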

[3] = target: Bone morphogenetic protein receptor type-2 (Homo sapiens) (UniProt Q13873); test: Binding affinity to wild-type human partial length BMPR2 (R179 to Q526 residues) expressed in HEK293 cells at 1 uM by Kinomescan method relative to control; type: cell-based
[4] = target: Serine/threonine-protein kinase DCLK2 (Homo sapiens) (UniProt Q8N568); test: Binding affinity to wild-type human partial length DCAMKL2 (K273 to V664 residues) expressed in Escherichia coli BL21 at 1 uM by Kinomescan method relative to control
[5] = target: Myotonin-protein kinase (Homo sapiens) (UniProt Q09013); test: Binding affinity to wild-type human partial length DMPK (V47 to V415 residues) expressed in Escherichia coli BL21 at 1 uM by Kinomescan method relative to control
[6] = target: Mitogen-activated protein kinase 6 (Homo sapiens) (UniProt Q16659); test: Binding affinity to wild-type human partial length ERK3 (M1 to P413 residues) expressed in Escherichia coli BL21 at 1 uM by Kinomescan method relative to control
[7] = tested on: Receptor-type tyrosine-protein kinase FLT3 (Homo sapiens), P36888 [D835V]; test: Binding affinity to human partial length FLT3 D835V mutant (V592 to Y969 residues) expressed in Escherichia coli BL21 at 1 uM by Kinomescan method relative to control
[8] = tested on: eIF-2-alpha kinase GCN2 (Homo sapiens), Q9P2K8 [S808G]; test: Binding affinity to wild-type human partial length GCN2 kinase domain 2 (R585 to T1018 residues) S808G mutant expressed in Escherichia coli BL21 at 1 uM by Kinomescan method relative to control
[9] = target: Tyrosine-protein kinase HCK (Homo sapiens) (UniProt P08631); test: Binding affinity to wild-type human full length HCK (M22 to P526 residues) expressed in Escherichia coli BL21 at 1 uM by Kinomescan method relative to control
In short: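 Run as one kinome-wide competition binding panel with each compound at a single fixed concentration. Results were plotted as a kinome-wide selectivity map.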

[10] = target: Tyrosine-protein kinase JAK1 (Homo sapiens) (UniProt P23458); test: Binding affinity to wild-type human partial length JAK1 JH2 pseudokinase domain (R537 to D855 residues) expressed in HEK293 cells at 1 uM by Kinomescan method relative to control; type: cell-based
[11] = target: Mitogen-activated protein kinase 10 (Homo sapiens) (UniProt P53779); test: Binding affinity to wild-type human partial length JNK3 (V28 to Q422 residues) expressed in HEK293 cells at 1 uM by Kinomescan method relative to control; type: cell-based
[12] = tested on: Mast/stem cell growth factor receptor Kit (Homo sapiens), P10721 [V559D,V654A]; test: Binding affinity to human partial length KIT V559D/V654A double mutant (Y545 to D952 residues) expressed in Escherichia coli BL21 at 1 uM by Kinomescan method relative to control
[13] = target: Myosin light chain kinase (Homo sapiens) (UniProt Q32MK0); test: Binding affinity to wild-type human partial length MLCK (D488 to K800 residues) expressed in Escherichia coli BL21 at 1 uM by Kinomescan method relative to control
[14] = target: Serine/threonine-protein kinase 38-like (Homo sapiens) (UniProt Q9Y2H1); test: Binding affinity to wild-type human partial length NDR2 (N34 to E447 residues) expressed in Escherichia coli BL21 at 1 uM by Kinomescan method relative to control
[15] = target: Mitogen-activated protein kinase 13 (Homo sapiens) (UniProt O15264); test: Binding affinity to wild-type human full length p38-delta (M1 to L365 residues) expressed in Escherichia coli BL21 at 1 uM by Kinomescan method relative to control; in short: as §1
[16] = target: Serine/threonine-protein kinase PAK 4 (Homo sapiens) (UniProt O96013); test: Binding affinity to wild-type human partial length PAK4 (Q144 to R438 residues) expressed in Escherichia coli BL21 at 1 uM by Kinomescan method relative to control
[17] = target: 3-phosphoinositide-dependent protein kinase 1 (Homo sapiens) (UniProt O15530); test: Binding affinity to wild-type human full length PDPK1 (M1 to Q556 residues) expressed in Escherichia coli BL21 at 1 uM by Kinomescan method relative to control; in short: as §1
[18] = target: Protein kinase C epsilon type (Homo sapiens) (UniProt Q02156); test: Binding affinity to wild-type human partial length PRKCE (A378 to P737 residues) expressed in HEK293 cells at 1 uM by Kinomescan method relative to control; type: cell-based
[19] = target: Serine/threonine-protein kinase PRP4 homolog (Homo sapiens) (UniProt Q13523); test: Binding affinity to wild-type human partial length PRP4 (D657 to I1007 residues) expressed in Escherichia coli BL21 at 1 uM by Kinomescan method relative to control
[20] = target: Ribosomal protein S6 kinase alpha-4 (Homo sapiens) (UniProt O75676); test: Binding affinity to wild-type human partial length C-terminal RPS6KA4 kinase domain 2 (M375 to T705 residues) expressed in HEK293 cells at 1 uM by Kinomescan method relative to control; type: cell-based
[21] = target: Serine/threonine-protein kinase SIK2 (Homo sapiens) (UniProt Q9H0K1); test: Binding affinity to wild-type human full length SIK2 (M1 to N926 residues) expressed in Escherichia coli BL21 at 1 uM by Kinomescan method relative to control; in short: as §1
[22] = target: Serine/threonine-protein kinase 35 (Homo sapiens) (UniProt Q8TDR2); test: Binding affinity to wild-type human partial length STK35 (G182 to A534 residues) expressed in Escherichia coli BL21 at 1 uM by Kinomescan method relative to control
[23] = target: Serine/threonine-protein kinase 36 (Homo sapiens) (UniProt Q9NRP7); test: Binding affinity to wild-type human partial length STK36 (M1 to T271 residues) expressed in Escherichia coli BL21 at 1 uM by Kinomescan method relative to control
[24] = target: Non-receptor tyrosine-protein kinase TYK2 (Homo sapiens) (UniProt P29597); test: Binding affinity to wild-type human partial length TYK2 JH2 pseudokinase domain (G556 to D888 residues) expressed in HEK293 cells at 1 uM by Kinomescan method relative to control; type: cell-based
[25] = target: Serine/threonine-protein kinase WNK3 (Homo sapiens) (UniProt Q9BYP7); test: Binding affinity to wild-type human partial length WNK3 (M1 to D434 residues) expressed in HEK293 cells at 1 uM by Kinomescan method relative to control; type: cell-based
Sequence of Serine/threonine-protein kinase WNK3 (Homo sapiens) (Q9BYP7 whole entry, the tested form may be a part): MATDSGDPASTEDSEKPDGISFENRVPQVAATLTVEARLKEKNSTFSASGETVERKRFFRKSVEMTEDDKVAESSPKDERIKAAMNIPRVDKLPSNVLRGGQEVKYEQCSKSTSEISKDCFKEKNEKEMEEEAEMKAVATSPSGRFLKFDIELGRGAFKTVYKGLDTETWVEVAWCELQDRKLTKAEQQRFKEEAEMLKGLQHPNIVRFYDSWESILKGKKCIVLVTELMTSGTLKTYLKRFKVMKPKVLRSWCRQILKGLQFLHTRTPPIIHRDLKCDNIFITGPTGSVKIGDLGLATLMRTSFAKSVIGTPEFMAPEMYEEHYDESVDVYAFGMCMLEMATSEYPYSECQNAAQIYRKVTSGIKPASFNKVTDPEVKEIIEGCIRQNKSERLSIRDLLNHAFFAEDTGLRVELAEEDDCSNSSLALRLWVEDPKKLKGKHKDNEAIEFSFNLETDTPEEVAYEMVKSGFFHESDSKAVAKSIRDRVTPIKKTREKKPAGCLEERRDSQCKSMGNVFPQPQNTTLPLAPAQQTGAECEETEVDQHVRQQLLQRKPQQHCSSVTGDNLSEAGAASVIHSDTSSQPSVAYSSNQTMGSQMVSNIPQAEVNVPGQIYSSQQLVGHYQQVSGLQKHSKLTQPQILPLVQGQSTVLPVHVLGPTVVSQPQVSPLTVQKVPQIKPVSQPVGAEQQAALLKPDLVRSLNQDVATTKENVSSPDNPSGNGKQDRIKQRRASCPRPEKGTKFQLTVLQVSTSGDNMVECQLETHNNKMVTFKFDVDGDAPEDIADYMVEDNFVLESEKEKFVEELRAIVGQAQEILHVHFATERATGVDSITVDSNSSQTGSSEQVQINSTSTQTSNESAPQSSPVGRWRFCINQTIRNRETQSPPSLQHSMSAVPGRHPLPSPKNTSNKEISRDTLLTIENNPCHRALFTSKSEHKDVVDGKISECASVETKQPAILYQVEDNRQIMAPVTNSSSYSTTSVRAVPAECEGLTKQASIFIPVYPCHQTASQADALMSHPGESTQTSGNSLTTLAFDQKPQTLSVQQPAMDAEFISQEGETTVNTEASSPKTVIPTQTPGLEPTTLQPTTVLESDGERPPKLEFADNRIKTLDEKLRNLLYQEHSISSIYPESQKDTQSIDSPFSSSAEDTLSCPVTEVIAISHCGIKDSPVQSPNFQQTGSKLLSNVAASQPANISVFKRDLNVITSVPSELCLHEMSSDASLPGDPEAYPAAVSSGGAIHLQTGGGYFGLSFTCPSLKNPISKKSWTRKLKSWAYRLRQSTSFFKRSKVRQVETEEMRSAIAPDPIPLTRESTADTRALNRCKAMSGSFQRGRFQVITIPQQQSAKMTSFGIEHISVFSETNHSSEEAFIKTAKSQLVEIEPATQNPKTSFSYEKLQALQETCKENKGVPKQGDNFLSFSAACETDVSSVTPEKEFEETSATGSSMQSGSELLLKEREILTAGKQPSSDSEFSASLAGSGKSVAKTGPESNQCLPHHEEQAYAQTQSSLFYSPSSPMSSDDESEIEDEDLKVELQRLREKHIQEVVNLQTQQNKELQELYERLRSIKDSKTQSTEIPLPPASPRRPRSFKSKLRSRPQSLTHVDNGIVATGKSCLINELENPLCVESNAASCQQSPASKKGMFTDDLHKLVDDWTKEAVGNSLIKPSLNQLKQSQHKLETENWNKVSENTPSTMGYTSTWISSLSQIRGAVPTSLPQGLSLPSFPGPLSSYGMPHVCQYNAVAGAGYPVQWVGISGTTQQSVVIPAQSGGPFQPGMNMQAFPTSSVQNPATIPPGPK

Sequence of Tyrosine-protein kinase JAK1 (Homo sapiens) (P23458 whole entry, the tested form may be a part): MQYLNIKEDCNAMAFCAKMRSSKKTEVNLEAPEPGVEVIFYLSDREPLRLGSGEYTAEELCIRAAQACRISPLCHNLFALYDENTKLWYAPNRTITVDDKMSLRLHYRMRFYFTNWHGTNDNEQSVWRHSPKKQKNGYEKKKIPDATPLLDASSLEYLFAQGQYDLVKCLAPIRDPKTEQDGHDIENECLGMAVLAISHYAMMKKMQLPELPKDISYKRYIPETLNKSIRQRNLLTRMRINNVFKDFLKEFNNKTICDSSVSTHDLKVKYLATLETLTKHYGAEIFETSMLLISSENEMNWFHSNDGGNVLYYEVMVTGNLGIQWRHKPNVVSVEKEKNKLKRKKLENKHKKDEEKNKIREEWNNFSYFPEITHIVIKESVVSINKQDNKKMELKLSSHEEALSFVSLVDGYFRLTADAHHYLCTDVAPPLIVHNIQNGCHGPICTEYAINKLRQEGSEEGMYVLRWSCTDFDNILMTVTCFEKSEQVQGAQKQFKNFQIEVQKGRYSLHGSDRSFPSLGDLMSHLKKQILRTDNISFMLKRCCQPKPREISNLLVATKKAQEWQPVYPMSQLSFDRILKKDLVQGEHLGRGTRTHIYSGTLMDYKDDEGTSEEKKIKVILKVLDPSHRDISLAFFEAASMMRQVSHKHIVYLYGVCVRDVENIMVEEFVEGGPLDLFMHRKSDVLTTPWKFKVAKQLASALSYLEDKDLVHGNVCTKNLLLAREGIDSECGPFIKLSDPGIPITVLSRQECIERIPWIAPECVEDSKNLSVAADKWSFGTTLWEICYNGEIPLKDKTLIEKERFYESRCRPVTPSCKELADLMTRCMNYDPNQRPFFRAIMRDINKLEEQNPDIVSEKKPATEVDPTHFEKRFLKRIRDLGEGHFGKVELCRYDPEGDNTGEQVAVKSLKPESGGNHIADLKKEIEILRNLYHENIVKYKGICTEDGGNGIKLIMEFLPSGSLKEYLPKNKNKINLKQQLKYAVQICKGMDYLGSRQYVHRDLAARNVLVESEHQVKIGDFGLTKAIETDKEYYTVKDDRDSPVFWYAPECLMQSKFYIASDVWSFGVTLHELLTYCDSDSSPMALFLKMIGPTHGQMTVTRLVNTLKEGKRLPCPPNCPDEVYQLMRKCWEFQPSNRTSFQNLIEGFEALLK
Sequence of Bone morphogenetic protein receptor type-2 (Homo sapiens) (Q13873 whole entry, the tested form may be a part): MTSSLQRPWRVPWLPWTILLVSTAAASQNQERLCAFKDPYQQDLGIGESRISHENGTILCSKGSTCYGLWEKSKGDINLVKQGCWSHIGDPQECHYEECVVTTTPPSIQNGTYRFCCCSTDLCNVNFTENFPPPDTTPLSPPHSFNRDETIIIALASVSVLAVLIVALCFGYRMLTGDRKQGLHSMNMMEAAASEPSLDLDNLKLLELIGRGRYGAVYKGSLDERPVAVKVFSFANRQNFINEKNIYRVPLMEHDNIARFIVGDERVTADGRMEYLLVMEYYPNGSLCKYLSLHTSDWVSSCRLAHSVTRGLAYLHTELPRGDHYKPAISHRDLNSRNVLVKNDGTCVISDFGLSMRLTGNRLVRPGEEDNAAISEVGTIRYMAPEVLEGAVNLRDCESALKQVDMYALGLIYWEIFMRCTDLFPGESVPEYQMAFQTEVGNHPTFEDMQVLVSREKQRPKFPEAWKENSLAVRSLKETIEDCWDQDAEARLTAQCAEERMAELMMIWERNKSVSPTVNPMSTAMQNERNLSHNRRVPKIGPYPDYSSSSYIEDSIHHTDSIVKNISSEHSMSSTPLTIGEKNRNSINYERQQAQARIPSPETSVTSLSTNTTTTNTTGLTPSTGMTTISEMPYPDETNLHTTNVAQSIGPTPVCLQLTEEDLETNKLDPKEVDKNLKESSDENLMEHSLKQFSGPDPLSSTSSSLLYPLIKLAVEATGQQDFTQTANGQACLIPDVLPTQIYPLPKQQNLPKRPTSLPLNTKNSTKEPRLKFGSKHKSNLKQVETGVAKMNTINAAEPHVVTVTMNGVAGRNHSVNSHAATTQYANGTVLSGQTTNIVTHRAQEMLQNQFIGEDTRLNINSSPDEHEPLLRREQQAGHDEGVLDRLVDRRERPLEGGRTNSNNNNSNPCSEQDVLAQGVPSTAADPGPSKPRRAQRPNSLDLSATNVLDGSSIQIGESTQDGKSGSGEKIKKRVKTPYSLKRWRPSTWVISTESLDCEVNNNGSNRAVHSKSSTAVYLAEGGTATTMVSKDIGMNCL
Sequence of Serine/threonine-protein kinase DCLK2 (Homo sapiens) (Q8N568 whole entry, the tested form may be a part): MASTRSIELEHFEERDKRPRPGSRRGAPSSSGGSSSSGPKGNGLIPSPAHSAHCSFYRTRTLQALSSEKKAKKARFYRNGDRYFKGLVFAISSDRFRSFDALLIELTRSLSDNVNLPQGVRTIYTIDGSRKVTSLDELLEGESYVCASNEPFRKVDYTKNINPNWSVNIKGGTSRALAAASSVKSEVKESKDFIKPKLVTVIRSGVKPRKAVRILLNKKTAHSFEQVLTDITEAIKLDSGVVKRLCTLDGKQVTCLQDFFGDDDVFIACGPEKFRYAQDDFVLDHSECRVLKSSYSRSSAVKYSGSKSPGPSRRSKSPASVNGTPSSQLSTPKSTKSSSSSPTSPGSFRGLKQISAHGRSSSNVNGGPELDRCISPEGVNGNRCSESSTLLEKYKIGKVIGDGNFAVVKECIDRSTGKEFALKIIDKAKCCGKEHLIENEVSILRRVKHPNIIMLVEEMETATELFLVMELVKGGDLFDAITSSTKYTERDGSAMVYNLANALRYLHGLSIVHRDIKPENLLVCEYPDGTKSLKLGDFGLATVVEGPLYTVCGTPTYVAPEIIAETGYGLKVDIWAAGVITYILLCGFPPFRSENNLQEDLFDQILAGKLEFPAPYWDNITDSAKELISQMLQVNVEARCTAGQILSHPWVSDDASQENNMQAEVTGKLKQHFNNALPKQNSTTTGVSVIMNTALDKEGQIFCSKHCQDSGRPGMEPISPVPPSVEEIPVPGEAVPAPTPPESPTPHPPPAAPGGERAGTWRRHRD
Sequence of Mitogen-activated protein kinase 13 (Homo sapiens) (O15264 whole entry, the tested form may be a part): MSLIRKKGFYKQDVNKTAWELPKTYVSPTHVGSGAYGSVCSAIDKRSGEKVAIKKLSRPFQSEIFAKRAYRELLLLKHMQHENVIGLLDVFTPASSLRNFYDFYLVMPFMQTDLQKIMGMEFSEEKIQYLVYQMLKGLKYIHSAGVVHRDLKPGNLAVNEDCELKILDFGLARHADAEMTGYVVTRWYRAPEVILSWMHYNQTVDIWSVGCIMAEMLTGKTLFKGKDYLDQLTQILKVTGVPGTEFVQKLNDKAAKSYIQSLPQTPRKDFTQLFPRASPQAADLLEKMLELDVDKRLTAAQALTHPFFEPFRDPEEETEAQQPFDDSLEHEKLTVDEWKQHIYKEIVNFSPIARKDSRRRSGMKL

| SMILES | Activity [1] [%] | Activity [2] [%] | Activity [3] [%] | Activity [4] [%] | Activity [5] [%] | Activity [6] [%] | Activity [7] [%] | Activity [8] [%] | Activity [9] [%] | Activity [10] [%] | Activity [11] [%] | Activity [12] [%] | Activity [13] [%] | Activity [14] [%] | Activity [15] [%] | Activity [16] [%] | Activity [17] [%] | Activity [18] [%] | Activity [19] [%] | Activity [20] [%] | further results |
| --- | --- | --- | --- | --- | --- | --- | --- | --- | --- | --- | --- | --- | --- | --- | --- | --- | --- | --- | --- | --- | --- |
| CCC(=O)Nc1ccc(C(=O)Nc2ccc(Nc3ncc4c(n3)N(C)c3ccc(C)cc3C(=O)N4C)cc2)cc1 | 78 | 0.45 | 77 | 81 | 100 | 81 | 86 | 94 | 74 | 79 | 92 | 97 | 99 | 79 | 97 | 98 | 96 | 100 | 100 | 51 | Activity [21]: 78%; Activity [22]: 77%; Activity [23]: 93%; Activity [24]: 93%; Activity [25]: 100% |
| C=CC(=O)Nc1ccc(C(=O)Nc2ccc(Nc3ncc4c(n3)N(C)c3ccc(C)cc3C(=O)N4C)cc2)cc1 | 95 | 0 | 95 | 78 | 96 | 97 | 90 | 100 | 100 | 100 | 100 | 91 | 90 | 97 | 84 | 97 | 100 | 87 | 99 | 96 | Activity [21]: 89%; Activity [22]: 96%; Activity [23]: 100%; Activity [24]: 88%; Activity [25]: 100% |
